ChEMBL document CHEMBL1152591, “Design, synthesis and structure-activity relationship of 2-(3',4',5'-trimethoxybenzoyl)-benzo[b]furan derivatives as a novel class of inhibitors of tubulin polymerization” (Bioorg Med Chem, 2009)
Blank lines part the entries; values can stand above or below the compound they belong to.

Columns and labels:
FM3A = assay: Cytotoxicity against mouse FM3A0 cells after 2 days; format: functional, cell-based; conditions: 48 h
HeLa = assay: Cytotoxicity against human HeLa cells after 2 days; format: functional, cell-based; conditions: 48 h
[1] = Cytotoxicity against human Molt4/C8 cells after 2 days; conditions: MOLT-4, 48 h
CCRF-CEM = assay: Cytotoxicity against human CEM cells after 2 days; format: functional, cell-based; conditions: 48 h
L1210 = assay: Cytotoxicity against mouse L1210 cells after 2 days; format: functional, cell-based; conditions: L1210, 48 h
Outline: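 Cells were incubated with the compounds at 37 °C for two days, then counted on a Coulter counter. IC50 is the concentration that inhibits cell proliferation by 50%.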

[2] = Inhibition of bovine tubulin polymerization; design: species or system Bos taurus
Outline: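 Purified bovine brain tubulin (10 μM) in glutamate buffer was preincubated with varying compound concentrations at 30 °C, then cooled to 0 °C. GTP was added and the mixture warmed to 30 °C in a recording spectrophotometer. Assembly was followed by turbidity.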

K562 [3] = assay: Cell cycle arrest in human K562 cells assessed as accumulation at G2 phase at 420 nM after 24 hrs by flow cytometry; format: functional
K562 [4] = assay: Cell cycle arrest in human K562 cells assessed as accumulation at sub-G0/G1 phase at 420 nM after 24 hrs by flow cytometry; format: functional
Bos taurus = species on record: Bos taurus; assay: Displacement of [3H]colchicine from bovine tubulin at 5 uM
Outline: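 Reaction mixtures held 1 μM bovine brain tubulin, 5 μM [3H]colchicine and 5 μM test compound. Inhibition of radiolabelled colchicine binding to tubulin is expressed as percent inhibition.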

K562 [5] = assay: Cell cycle arrest in human K562 cells assessed as accumulation at S phase at 420 nM after 24 hrs by flow cytometry; format: functional
K562 [6] = assay: Cell cycle arrest in human K562 cells assessed as accumulation at G1 phase at 420 nM after 24 hrs by flow cytometry; format: functional
K562 [7] = assay: Cell cycle arrest in human K562 cells assessed as accumulation at sub-G0/G1 phase at 530 nM after 24 hrs by flow cytometry; format: functional
Outline: (§1)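 K562 leukaemia cells were cultured for 24 h with compound at one fixed concentration. DNA content per cell was measured by the standard propidium iodide procedure and flow cytometry. Proportions of cells in the sub-G0–G1 (apoptotic), G0–G1, S and G2–M peaks were compared with an untreated control.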

K562 [8] = assay: Cell cycle arrest in human K562 cells assessed as accumulation at G2 phase at 530 nM after 24 hrs by flow cytometry; format: functional; outline: as §1
K562 [9] = assay: Cell cycle arrest in human K562 cells assessed as accumulation at S phase at 530 nM after 24 hrs by flow cytometry; format: functional; outline: as §1
K562 [10] = assay: Cell cycle arrest in human K562 cells assessed as accumulation at G1 phase at 530 nM after 24 hrs by flow cytometry; format: functional; outline: as §1
K562 [11] = assay: Cell cycle arrest in human K562 cells assessed as accumulation at sub-G0/G1 phase at 1.62 µM after 24 hrs by flow cytometry
K562 [12] = assay: Cell cycle arrest in human K562 cells assessed as accumulation at G2 phase at 1.62 µM after 24 hrs by flow cytometry
K562 [13] = assay: Cell cycle arrest in human K562 cells assessed as accumulation at S phase at 1.62 µM after 24 hrs by flow cytometry
K562 [14] = assay: Cell cycle arrest in human K562 cells assessed as accumulation at G1 phase at 1.62 µM after 24 hrs by flow cytometry

SMILES: COc1cc(C(=O)c2cc3cc(C)ccc3o2)cc(OC)c1OC
IC50 (FM3A): 8.4 µM | IC50 (HeLa): > 0.01 µM | IC50 [1]: 2.5 µM | IC50 (CCRF-CEM): 7.2 µM | IC50 (L1210): 7.1 µM

SMILES: COc1cc(C(=O)c2oc3cccc(OC)c3c2C)cc(OC)c1OC
IC50 [2]: 1.8 µM | IC50 (FM3A): 0.57 µM | IC50 (HeLa): 0.34 µM | Activity (K562 [3]): 50.2% | Activity (K562 [4]): 21.24% | IC50 [1]: 0.2 µM | Activity (Bos taurus): 66% | IC50 (CCRF-CEM): 0.49 µM | Activity (K562 [5]): 42.1% | Activity (K562 [6]): 7.7% | IC50 (L1210): 0.59 µM

SMILES: COc1cc(C(=O)c2oc3cc(O)ccc3c2C)cc(OC)c1OC
IC50 (FM3A): > 10 µM | IC50 (HeLa): 0.26 µM | IC50 [1]: 1.3 µM | IC50 (CCRF-CEM): 4.3 µM | IC50 (L1210): > 10 µM

SMILES: COc1ccc2cc(C(O)c3cc(OC)c(OC)c(OC)c3)oc2c1 (stereo not given)
IC50 (FM3A): 7.01 µM | IC50 (HeLa): > 10 µM | IC50 [1]: 3 µM | IC50 (CCRF-CEM): > 10 µM | IC50 (L1210): > 10 µM

SMILES: COc1cc(C(=O)c2cc3cccc(OC)c3o2)cc(OC)c1OC
IC50 (FM3A): > 10 µM | IC50 (HeLa): > 10 µM | IC50 [1]: 7.8 µM | IC50 (CCRF-CEM): > 10 µM | IC50 (L1210): > 10 µM

SMILES: COc1cc(C(=O)c2cc3cc(OC)c(OC)c(OC)c3o2)cc(OC)c1OC
IC50 (FM3A): > 10 µM | IC50 (HeLa): > 10 µM | IC50 [1]: > 10 µM | IC50 (CCRF-CEM): > 10 µM | IC50 (L1210): > 10 µM

SMILES: COc1cc(C(=O)c2oc3ccccc3c2C)cc(OC)c1OC
IC50 (FM3A): 2.1 µM | IC50 (HeLa): 0.89 µM | IC50 [1]: 1.3 µM | IC50 (CCRF-CEM): 2 µM | IC50 (L1210): 2.1 µM

IC50 [2]: 0.57 µM | Activity (Bos taurus): 85%
SMILES: COc1cc(C(=O)c2oc3cccc(O)c3c2C)cc(OC)c1OC
IC50 (FM3A): 0.33 µM | IC50 (HeLa): 0.13 µM | IC50 [1]: 0.084 µM | IC50 (CCRF-CEM): 0.1 µM | Activity (K562 [7]): 7.6% | Activity (K562 [8]): 65.12% | Activity (K562 [9]): 26.37% | IC50 (L1210): 0.48 µM | Activity (K562 [10]): 8.52%

SMILES: COc1cc(C(=O)c2cc3ccccc3o2)cc(OC)c1OC
IC50 (FM3A): > 10 µM | IC50 [1]: 8 µM | IC50 (CCRF-CEM): > 10 µM | IC50 (L1210): > 10 µM

SMILES: COc1cc(C(=O)c2cc3ccc(O)cc3o2)cc(OC)c1OC
IC50 (FM3A): > 10 µM | IC50 (HeLa): > 10 µM | IC50 [1]: > 10 µM | IC50 (CCRF-CEM): > 10 µM | IC50 (L1210): > 10 µM

IC50 [2]: 6.9 µM
SMILES: COc1cc(C(=O)c2oc3cc(F)ccc3c2C)cc(OC)c1OC
IC50 (FM3A): 3.7 µM | Activity (K562 [11]): 44.32% | IC50 [1]: 2.1 µM | IC50 (CCRF-CEM): 2.7 µM | Activity (K562 [12]): 47.46% | Activity (K562 [13]): 44.32% | Activity (K562 [14]): 8.23% | IC50 (L1210): 3.5 µM

SMILES: COc1ccc2oc(C(=O)c3cc(OC)c(OC)c(OC)c3)cc2c1
IC50 (FM3A): > 10 µM | IC50 (HeLa): > 10 µM | IC50 [1]: 9.4 µM | IC50 (CCRF-CEM): > 10 µM | IC50 (L1210): > 10 µM

SMILES: COc1cc(C(=O)c2cc3cc(Br)ccc3o2)cc(OC)c1OC
IC50 (FM3A): > 10 µM | IC50 (HeLa): > 10 µM | IC50 [1]: > 10 µM | IC50 (CCRF-CEM): > 10 µM | IC50 (L1210): > 10 µM

SMILES: COc1ccc2cc(Cc3cc(OC)c(OC)c(OC)c3)oc2c1
IC50 (FM3A): 2.6 µM | IC50 (HeLa): 0.68 µM | IC50 [1]: 0.77 µM | IC50 (CCRF-CEM): 1.5 µM | IC50 (L1210): 2.3 µM

SMILES: COc1ccc2c3c(oc2c1)C(=O)c1cc(OC)c(OC)c(OC)c1-3
IC50 (FM3A): > 10 µM | IC50 (HeLa): > 10 µM | IC50 [1]: > 10 µM | IC50 (CCRF-CEM): > 10 µM | IC50 (L1210): > 10 µM
